# hIAP activ – increases human intestinal alkaline phosphatase activity; activation factor at 10 µM; P09923; AID 2524; 330,000 compounds, 0.16% hits; purified human IAP, CDP-Star luminescence, 30 min; stronger effect = higher value; 1 = vehicle-only enzyme, 0 = enzyme-free background;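 active = activation factor of the enzyme at least 2-fold when tested at 20 µM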
# Target sequence (P09923 whole entry, looked up): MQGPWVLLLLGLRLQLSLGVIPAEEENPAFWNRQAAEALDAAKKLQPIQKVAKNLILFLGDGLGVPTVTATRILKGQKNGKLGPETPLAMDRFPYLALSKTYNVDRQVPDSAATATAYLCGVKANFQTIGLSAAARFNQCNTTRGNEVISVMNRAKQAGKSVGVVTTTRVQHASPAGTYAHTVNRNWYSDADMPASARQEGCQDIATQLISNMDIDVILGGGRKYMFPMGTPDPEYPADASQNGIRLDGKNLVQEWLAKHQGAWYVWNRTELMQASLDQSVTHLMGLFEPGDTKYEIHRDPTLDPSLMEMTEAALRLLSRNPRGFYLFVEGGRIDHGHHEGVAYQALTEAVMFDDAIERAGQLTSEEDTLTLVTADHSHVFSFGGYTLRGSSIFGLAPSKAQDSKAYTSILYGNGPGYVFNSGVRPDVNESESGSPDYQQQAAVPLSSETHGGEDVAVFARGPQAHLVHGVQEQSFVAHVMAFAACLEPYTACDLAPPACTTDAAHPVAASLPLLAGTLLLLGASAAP
# hIAP inh – human IAP inhibition. P09923. purified IAP, CDP-Star luminescence, 30 min. 330,000 compounds, 0.12% hits. inhibition, % at 10 µM;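 active = inhibition reaching a set limit with compound at 10 µM in the primary screen, cut at about 35% in these data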
# bIAP inh – blocks bovine intestinal alkaline phosphatase activity; 190,000 tested, under 10 active; inhibition, % at 20 µM; AID 1019; purified bovine IAP, CDP-star luminescence, 30 min;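 active = over 50% inhibition of intestinal alkaline phosphatase at 20 µM in the single-dose screen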
#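 Assay system: bovine IAP enzyme; medium: DEA buffer 100 mM, pH 9.8, with MgCl2 1.0 mM, ZnCl2 0.02 mM; doses: 20 µM single dose; incubation: enzyme reaction for 30 min at room temperature; detection: CDP-star luminescence signal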
# mIAP activ – mouse IAP activation. muIAP, CDP-Star luminescence, 30 min; stronger effect = higher value; 1 = vehicle-only enzyme signal, 0 = enzyme-free wells. activation factor at 10 µM. 330,000 compounds, 0.24% hits;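 active = activation factor of at least 2 at 20 µM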
#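 System: Mouse IAP enzyme | Also added: CDP-Star substrate | Dosing: Compounds dispensed in DMSO | Schedule: 30 min enzyme-substrate-compound incubation at room temperature | Technique: Chemiluminescence readout | Control set: DMSO-only wells and no-enzyme negative control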
# bIAP act – increases bovine intestinal alkaline phosphatase activity. purified bovine IAP, CDP-star luminescence, 30 min; stronger effect = higher value; fold of DMSO-control signal, blank-subtracted. AID 1016. activation factor at 20 µM. 200,000 compounds, 0.17% hits;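 active = activation factor of 2 or more at 20 µM, a signal rise over negative controls twice the positive control's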
# mIAP inh – blocks mouse intestinal alkaline phosphatase. purified mouse IAP, CDP-Star luminescence, 30 min. inhibition, % at 10 µM. 330,000 compounds, 0.2% hits. AID 2806;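 active = inhibition of at least 40% at 10 µM in the primary screen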
# hIAP act confirm – human IAP activation confirmation; shares compounds with hIAP activ; purified IAP, CDP-Star luminescence, 30 min; stronger effect = lower value; activation (%Activity, negative = activation), % at 8.3 µM; 880 compounds, 10% hits;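 active = at least twofold enzyme activation in any of six single-dose repeats, which the averaged readout prints as negative percent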
# Numbers stand for hits; . = inactive; / = not tested or not shown; + = active, no number. Hits are enriched below; roughly 0.77% of the tested compounds scored in any of these assays.
SMILES,hIAP activ,hIAP inh,bIAP inh,mIAP activ,bIAP act,mIAP inh,hIAP act confirm
CCCNS(=O)(=O)c1ccc(CCC(=O)NCc2ccco2)cc1,2.41,.,.,.,.,.,.
CCCCN1/C(=C/c2ccc3ccccc3[n+]2CC)Sc2ccccc21,.,.,.,.,.,.,/
FC(F)(F)c1ccccc1CNCc1ccc2c(c1)OCO2,.,.,/,.,/,.,/
Cc1ccc(C(=O)N(C)Cc2nc3ccccc3c(=O)[nH]2)cc1NC(=O)c1ccco1,.,.,/,.,/,.,/
CC(NC(=O)Nc1ccc([N+](=O)[O-])cc1)C(c1ccccc1)N1CCOCC1 (configuration not stated),.,.,.,.,.,.,/
CCOc1cccc(OCCOCCOc2ccccc2C(C)=O)c1,2.2,.,.,.,.,.,-219
CC(C)(C)OC(=O)N1CCN(C(=O)c2[nH]cnc2C(=O)Nc2nccs2)CC1,2.22,.,/,.,/,.,.
C[C@@H]1O[C@@H](O[C@@H]2C(=O)c3c(O)cc(O)cc3O[C@H]2c2ccc(O)c(O)c2)[C@H](O)[C@H](O)[C@H]1O,.,35,/,.,/,.,.
CC(C)[C@H](NC(=O)c1ccccc1Cl)C(=O)OCC(=O)NCc1ccc2c(c1)OCO2,.,.,/,.,/,.,/
COc1cc2c(cc1OC)CN(C(=O)CCNC(=O)c1ccccc1Cl)CC2,.,.,/,.,/,.,/
CCc1ccc(N/C(N)=N/c2nc(CSc3ncccn3)cc(=O)[nH]2)cc1,2,.,.,.,.,.,.
Cc1cccc(C(=O)NNC(=O)CCCCC(=O)NNC(=O)c2cccc(C)c2)c1,2.4,.,/,.,/,.,.
Cc1ccc2oc(C(=O)Nc3nonc3C)c(C)c2c1,.,38,/,.,/,.,.
CCn1c(C)nc2cc(C(=O)NNC(=S)Nc3ccc(Cl)cc3)ccc21,.,.,/,.,/,.,/
Cc1nnc(SCC(=O)NCc2ccccc2)n1-c1ccccc1,.,.,.,.,.,.,/
NS(=O)(=O)c1ccc(NC(=O)c2cc(-c3ccccc3O)n[nH]2)cc1,2,.,/,.,/,.,.
COc1ccc(NC(=O)CN2C(=O)COc3ccc(S(=O)(=O)N4CCCCCC4)cc32)cc1,.,37,/,.,/,.,.
CCOC1=C/C(=C/c2c(N)n3nc(S(=O)(=O)CC)sc3nc2=O)C=CC1=O,.,37,.,.,.,.,.
CCOc1ccccc1/C=C(\C#N)C(=O)NC1CC1,.,.,/,.,/,.,/
Cc1ccc(S(=O)(=O)/N=C(/Nc2ccc([N+](=O)[O-])cc2[N+](=O)[O-])c2ccccc2)cc1,.,.,/,.,/,.,/
CS(=O)(=O)N1CCN(C(=O)c2cc(-c3ccncc3)nc3ccc(Cl)cc23)CC1,2.5,.,.,.,.,.,.
COc1cc2c(cc1OC)CN(C(=O)c1ccc(Cl)c(S(=O)(=O)N3CCCC3)c1)CC2,.,.,/,.,/,.,/
Cc1ccc(SCc2nc3ccccc3[nH]2)cc1,.,.,.,.,.,.,/
COc1cccc(/C=N/NC(=O)N/N=C/c2cccc(OC)c2O)c1O,2.5,.,/,.,/,.,.
COc1ccc(S(=O)(=O)N(C)C[C@H]2Oc3ccc(NC(=O)Nc4ccc(C(F)(F)F)cc4)cc3C(=O)N([C@H](C)CO)C[C@@H]2C)cc1,.,.,/,.,/,.,/
SMILES,hIAP activ,hIAP inh,bIAP inh,mIAP activ,bIAP act,mIAP inh,hIAP act confirm
COC(=O)/C(C#N)=C/c1c(Oc2cc(C)cc(C)c2)nc2ccccn2c1=O,2.03,.,/,.,/,.,.
COc1cccc(CC(=O)OCC(=O)NNC(=O)c2ccc(Br)cc2)c1,.,.,/,.,/,.,/
CC(C)c1c(C(=O)N/N=C/c2ccc3c(c2)OCO3)nnn1-c1nonc1N,.,.,/,.,/,.,/
COc1cc(NC(=O)CNc2cccc(S(=O)(=O)N3CCOCC3)c2)cc(OC)c1,.,.,/,.,/,.,/
COc1cc(/C=C2\SC(=S)N(NC(=O)c3ccc(O)cc3)C2=O)ccc1O,.,44,/,.,/,.,.
CCOC(=O)c1ccc(NC(=O)c2nc[nH]c2C(=O)NCCCCCNC(=O)OC(C)(C)C)cc1,2.3,.,/,.,/,.,.
Cc1ccc(S(=O)(=O)N2CCC(C(=O)Nc3ccc(S(=O)(=O)N4CCCC4)cc3)CC2)cc1,.,.,/,.,/,.,/
COc1ccc(CCN2C(=O)c3ccncc3C2=O)cc1OC,2.4,.,.,.,.,.,.
C[C@@H]1CN([C@H](C)CO)C(=O)c2cc(NC(=O)C3CCCCC3)ccc2O[C@@H]1CN(C)Cc1ccc(C(F)(F)F)cc1,.,.,/,.,/,.,/
O=C(CN1CCN(C(=O)C2COc3ccccc3O2)CC1)Nc1ccccc1 (configuration not stated),.,40,/,.,/,.,.
O=C(NCCN1CCOCC1)N1CCOCC1,.,.,.,.,.,.,/
O=C1C2CC=CCC2C(=O)N1c1n[nH]c(-c2ccccc2)n1 (configuration not stated),.,92,/,.,.,.,.
CC(=O)c1cccc(S(=O)(=O)N2CCN(CCOc3ccccc3)CC2)c1,.,.,/,.,/,.,/
O=C(N/N=C/c1ccc(O)cc1)c1cc(C2CC2)[nH]n1,.,.,/,.,/,.,/
Cc1ccccc1OCC(=O)NCC(=O)OCc1ccc(Br)cc1,.,.,/,.,/,.,/
CC1CCCCN1C(=O)CSc1nc2c(c(=O)n(C)c(=O)n2C)n1C (configuration not stated),.,.,/,.,/,.,/
Fc1ccc(C2CC(c3cccs3)=NN2c2ccccc2)cc1 (configuration not stated),.,.,.,2.3,.,.,/
CCC(=O)NNc1ncnc2c1cnn2-c1cccc(C)c1,.,.,.,.,.,.,/
Cc1ccc(-n2ncc3c(NNC(=O)c4ccco4)ncnc32)cc1Cl,2.93,.,/,.,/,.,.
Cc1ccnc(Nc2nc(-c3ccc(O)c(O)c3)cs2)c1,.,.,/,.,/,.,/
CC(C)(C)c1ccc(OC(=O)c2cccnc2)cc1,.,.,.,.,.,.,/
COc1ccc(NC(=O)CCN2CCN(S(=O)(=O)c3cc(Cl)ccc3OC)CC2)cc1,.,36,.,.,.,.,.
COC(=O)c1ccc(C(=O)OC)c(NC(=O)Nc2ccc3c(c2)OCO3)c1,2.2,.,.,.,.,.,+
N#C/C(=C\c1ccc(N2CCCC2)c([N+](=O)[O-])c1)c1nc2ccccc2[nH]1,.,35,.,.,.,.,.
On1onc2c3cc(-c4ccccc4)nc3ccc21,.,37,.,.,.,.,.
O=C(Nc1cccc(-c2cccc(F)c2)c1)C1CCN(Cc2ccco2)CC1,2.3,.,/,.,/,.,.
O=C1c2ccccc2C(=O)N1Cc1ccc2c(c1)OCO2,2,.,.,.,.,.,.
Cc1ccc(O)c(-c2cc(C(=O)NCc3ccc4c(c3)OCO4)[nH]n2)c1,2.1,.,.,.,.,.,.

# High-throughput results deposited in PubChem BioAssay by Sanford-Burnham Center for Chemical Genomics.
